Test results reported in publication PMC3983359 (Journal of Medicinal Chemistry, 2014).
In brackets after ≈: the same amount, converted by molar mass. Structures can show the parent of a compound that is named as a salt. Peptide text beside a SMILES is read from it. * marks the point of attachment. βNA = c1ccc2cc(N*)ccc2c1

How the values were obtained:
B. subtilis Sfp-PPTase = target: T1, B. subtilis Sfp-PPTase (Bacillus subtilis, UniProt P39135); experiment: Sfp-PPTase qHTS assay; assay type: biochemical; conditions: for IC50 ± SD: triplicate; for Sfp-PPTase inhibitory activity in words: SAR discussion
T1 sequence (P39135 1-224): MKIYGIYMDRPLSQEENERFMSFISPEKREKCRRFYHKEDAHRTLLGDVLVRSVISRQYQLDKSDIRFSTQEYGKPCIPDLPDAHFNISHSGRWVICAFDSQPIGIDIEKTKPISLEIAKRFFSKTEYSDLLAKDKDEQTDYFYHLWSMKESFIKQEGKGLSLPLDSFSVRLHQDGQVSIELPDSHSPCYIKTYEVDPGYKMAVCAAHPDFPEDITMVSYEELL

[1] = tested on: S. aureus BK2395 (PFGE USA500); experiment: Mouse model of S. aureus septicemia; assay type: in vivo; conditions: 55 30 mpk, vancomycin 50 mpk; 4, 24, 48 hours post infection
HepG2 cells = experiment: HepG2 cytotoxicity counterscreen; assay type: cell-based, human; conditions: cellular ATP content, CellTiter-Glo, 48 hr
B. subtilis = experiment: MIC determination, broth dilution, B. subtilis; assay type: cell-based, Bacillus subtilis; conditions: Bacillus subtilis
Outline: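 Bacterial MIC followed NCCLS M07 broth microdilution. Test compound in DMSO (1 μL) added to 50 μL cation-adjusted Mueller Hinton II broth, then ~1 × 10^3 cfu from overnight liquid culture. Incubated at 30–37 °C for 16–20 h. MIC taken as the first well without visible growth. For imaging, 0.7% w/v resazurin (10 μL) added, then 4 h at 37 °C.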

B. subtilis 168 = experiment: Membrane damage assessment; assay type: cell-based, Bacillus subtilis; conditions: 15 min incubation, up to 10-fold MIC, Syto9/propidium iodide
Outline: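 B. subtilis membrane integrity assessed by fluorescence microscopy with Syto9, which stains all cells, and propidium iodide, which enters only compromised cells. […] Stained cells were counted.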

human PPTase = target: T2, human PPTase (Homo sapiens, UniProt Q9NRN7); experiment: Gel-based PPTase assay with the human enzyme; assay type: biochemical; conditions: concentrations up to 125 μM
T2 sequence (Q9NRN7 1-309): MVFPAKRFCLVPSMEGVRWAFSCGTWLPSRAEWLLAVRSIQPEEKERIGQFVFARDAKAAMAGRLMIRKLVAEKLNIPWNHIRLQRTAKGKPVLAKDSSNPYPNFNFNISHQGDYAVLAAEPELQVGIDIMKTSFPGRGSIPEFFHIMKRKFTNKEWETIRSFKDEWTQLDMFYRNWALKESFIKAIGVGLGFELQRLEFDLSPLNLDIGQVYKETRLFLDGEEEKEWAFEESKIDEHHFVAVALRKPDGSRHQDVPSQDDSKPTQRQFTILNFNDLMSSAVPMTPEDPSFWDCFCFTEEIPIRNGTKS

Sfp-PPTase = target: T3, Sfp-PPTase (Bacillus subtilis, UniProt P39135); experiment: Rescue-by-dilution reversibility experiment; assay type: biochemical; conditions: 100-fold dilution from conditions producing 90% inhibition
T3 sequence (P39135 1-224): T1 sequence (P39135 1-224)

E. coli BW25113 = experiment: Checkerboard synergy experiment with PAβN; assay type: cell-based, Escherichia coli; conditions: top concentrations tested
Outline: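 Checkerboard broth dilution in E. coli BW25113 combining test compound with PAβN over concentration grids. Resazurin added (10 μL, 0.7% w/v) and incubated a further 4 h at 37 °C; purple wells scored as no metabolically active bacteria. At each test-compound concentration, the lowest PAβN concentration halting growth was recorded. FIC index was estimated as combined potency relative to the single components.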

B. subtilis (HM489) = experiment: B. subtilis HM489 antibacterial assay; assay type: cell-based, Bacillus subtilis; conditions: cellular ATP content, Bac-Titer Glo

**Q.** With `Cc1ccnc(NC(=S)NC2CCN(c3cccc(C(F)(F)F)c3)CC2)c1` [Compound 20] as the molecule, how does the “IC50 ± SD” value (B. subtilis Sfp-PPTase; Table 1, HTS assay) read?
**A.** inactive

**Q.** Which “survival in mouse sepsis model” value [1] does the source give for `CN[C@H](CC(C)C)C(=O)N[C@H]1C(=O)N[C@@H](CC(N)=O)C(=O)N[C@H]2C(=O)N[C@H]3C(=O)N[C@H](C(=O)N[C@H](C(=O)O)c4cc(O)cc(O)c4-c4cc3ccc4O)[C@H](O)c3ccc(c(Cl)c3)Oc3cc2cc(c3O[C@@H]2O[C@H](CO)[C@@H](O)[C@H](O)[C@H]2O[C@H]2C[C@](C)(N)[C@H](O)[C@H](C)O2)Oc2ccc(cc2Cl)[C@H]1O` [vancomycin, reference compound] here?
**A.** completely protected animals from morbidity

**Q.** With `Cc1ccnc(NC(=S)N2CCC(Nc3cccc(C(F)(F)F)c3)CC2)c1` [Compound 63, N-(4-Methylpyridin-2-yl)-4-((3-(trifluoromethyl)phenyl)amino)piperidine-1-carbothioamide Trifluoroacetate] as the molecule, how does the “cytotoxicity (HepG2), IC50” value (HepG2 cells) read?
**A.** inactive

**Q.** For `CCCCCCCCCCCCCCCC[N+](C)(C)C` [CTAB, cetyltrimethylammonium bromide], which MIC (B. subtilis) is on record?
**A.** ~2 µg/mL

**Q.** And the “bacterial cell membrane integrity” value (B. subtilis 168)?
**A.** rapid compromise of bacterial cell integrity

**Q.** What does the source list for `Cc1cc(C)nc(N/C(=N/C#N)N2CCN(c3cccc(C(F)(F)F)c3)CC2)c1` [Compound 14]?
**A.** Sfp-PPTase inhibitory activity in words (B. subtilis Sfp-PPTase): complete loss of activity; IC50 ± SD (B. subtilis Sfp-PPTase; Table 1, HTS assay): inactive

**Q.** For `Cc1cc(C)nc(Nc2nnc(N3CCN(c4cccc(C(F)(F)F)c4)CC3)s2)c1` [Compound 16], which “IC50 ± SD” value (B. subtilis Sfp-PPTase; Table 1, HTS assay) is on record?
**A.** inactive

**Q.** Which results are given for `Nc1ncnc2c1ncn2[C@@H]1O[C@H](COP(=O)(O)O)[C@@H](OP(=O)(O)O)[C@H]1O` [PAP, 3′-phosphoadenosine 5′-monophosphate, reference compound]?
**A.** inhibition of the human PPTase (human PPTase): observed inhibition; reversibility of inhibition of Sfp (Sfp-PPTase): reversible

**Q.** Which “antibacterial activity of the single compound against BW25113” value (E. coli BW25113) does the source give for `NC(N)=NCCC[C@H](NC(=O)[C@@H](N)Cc1ccccc1)C(=O)Nc1ccc2ccccc2c1` [PAβN, phenylarginine-β-naphthamide, reference compound] (H-Phe-Arg-βNA) here?
**A.** neither compound alone was found to possess antibacterial activity

**Q.** `C/N=c1\nc(-c2ccccc2)n(-c2ccccc2)s1` [SCH-202676, reference compound] was tested. Which “inhibition of the human PPTase” value (human PPTase) did it give?
**A.** observed inhibition

**Q.** And the “reversibility of inhibition of Sfp” value (Sfp-PPTase)?
**A.** irreversible inhibitor

**Q.** Which “cytotoxicity (HepG2), IC50” value (HepG2 cells) does the source give for `Cc1cc(C)nc(NC(=S)N2CCN(c3ccc(Cl)cc3C(F)(F)F)CC2)c1` [Compound 41, 4-(4-Chloro-2-(trifluoromethyl)phenyl)-N-(4,6-dimethylpyridin-2-yl)piperazine-1-carbothioamide Trifluoroacetate] here?
**A.** inactive

**Q.** How did the MIC (B. subtilis) turn out when `O=C(N[C@H](CO)[C@H](O)c1ccc([N+](=O)[O-])cc1)C(Cl)Cl` [Chloramphenicol] was run?
**A.** ~2 µg/mL (≈ 6.19 µM)

**Q.** What about the “bacterial cell membrane integrity” value (B. subtilis 168) of the same molecule?
**A.** continued cellular viability

**Q.** How did the “IC50 ± SD” value (B. subtilis Sfp-PPTase; Table 1, HTS assay) turn out when `FC(F)(F)c1cccc(N2CCN(C(=S)Nc3ccncc3)CC2)c1` [Compound 6] was run?
**A.** inactive

**Q.** For `Cc1ccnc(NC(=S)N2CCN(c3cccc(C(F)(F)F)c3)CC2)c1` [Compound 1, N-(4-Methylpyridin-2-yl)-4-(3-(trifluoromethyl)phenyl)piperazine-1-carbothioamide Trifluoroacetate], which “reversibility of inhibition of Sfp” value (Sfp-PPTase) is on record?
**A.** completely reversible inhibition

**Q.** Which “IC50 ± SD” value (B. subtilis Sfp-PPTase; Table 1, HTS assay) does the source give for `Cc1ccnc(NC(=N)N2CCN(c3cccc(C(F)(F)F)c3)CC2)c1` [Compound 13] here?
**A.** inactive

**Q.** Which “Sfp-PPTase inhibitory activity in words” value (B. subtilis Sfp-PPTase) does the source give for `Cc1ccnc(NC(=S)NCCN(C)c2cccc(C(F)(F)F)c2)c1` [Compound 57] here?
**A.** lost all activity

**Q.** What about the “IC50 ± SD” value (B. subtilis Sfp-PPTase; Table 3, HTS assay) of the same molecule?
**A.** inactive

**Q.** How did the “Sfp-PPTase inhibitory activity in words” value (B. subtilis Sfp-PPTase) turn out when `Cc1ccnc(NC(=S)NC2CN(c3cccc(C(F)(F)F)c3)C2)c1` [Compound 59] was run?
**A.** all activity is lost

**Q.** And the “IC50 ± SD” value (B. subtilis Sfp-PPTase; Table 3, HTS assay)?
**A.** inactive

**Q.** Which “IC50 ± SD” value (B. subtilis Sfp-PPTase; Table 1, HTS assay) does the source give for `Cc1cccc(NC(=S)N2CCN(c3cccc(C(F)(F)F)c3)CC2)c1` [Compound 5] here?
**A.** inactive

**Q.** For `Cc1cc(C)nc(NC(=C(C#N)C#N)N2CCN(c3cccc(C(F)(F)F)c3)CC2)c1` [Compound 15], which “Sfp-PPTase inhibitory activity in words” value (B. subtilis Sfp-PPTase) is on record?
**A.** complete loss of activity

**Q.** And the “IC50 ± SD” value (B. subtilis Sfp-PPTase; Table 1, HTS assay)?
**A.** inactive

**Q.** `Cc1ccnc(NC(=O)N2CCN(c3cccc(C(F)(F)F)c3)CC2)c1` [Compound 12, N-(4-Methylpyridin-2-yl)-4-(3-(trifluoromethyl)phenyl)piperazine-1-carboxamide Trifluoroacetate] was tested. Which “IC50 ± SD” value (B. subtilis Sfp-PPTase; Table 1, HTS assay) did it give?
**A.** inactive

**Q.** What about the “Sfp-PPTase IC50” value (B. subtilis Sfp-PPTase; Table 4, HTS assay) of the same molecule?
**A.** inactive

**Q.** What about the “B. subtilis (HM489) IC50” value (B. subtilis (HM489)) of the same molecule?
**A.** inactive

**Q.** `Cc1ccnc(NC(=S)NCCNc2cccc(C(F)(F)F)c2)c1` [Compound 58] was tested. Which “Sfp-PPTase inhibitory activity in words” value (B. subtilis Sfp-PPTase) did it give?
**A.** lost all activity

**Q.** And the “IC50 ± SD” value (B. subtilis Sfp-PPTase; Table 3, HTS assay)?
**A.** inactive

**Q.** Which “cytotoxicity (HepG2), IC50” value (HepG2 cells) does the source give for `Cc1ccnc(NC(=S)N2CCN(c3ccccc3C(F)(F)F)CC2)c1` [Compound 22, N-(4-Methylpyridin-2-yl)-4-(2-(trifluoromethyl)phenyl)piperazine-1-carbothioamide Trifluoroacetate] here?
**A.** inactive

**Q.** How did the “IC50 ± SD” value (B. subtilis Sfp-PPTase; Table 1, HTS assay) turn out when `FC(F)(F)c1cccc(N2CCN(C(=S)Nc3cc(C(F)(F)F)ccn3)CC2)c1` [Compound 4] was run?
**A.** inactive

**Q.** `Cc1ccnc(N(C)C(=S)N2CCN(c3cccc(C(F)(F)F)c3)CC2)c1` [Compound 19] was tested. Which “IC50 ± SD” value (B. subtilis Sfp-PPTase; Table 1, HTS assay) did it give?
**A.** inactive
